# CAL PDZ FP-1: human CAL PDZ-peptide interaction inhibition; Q9HD26; inhibition, % at 20 µM; purified CAL PDZ, TMR-peptide fluorescence polarization, 1 h; hit rate 0.02% among 330,000;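 active means highest replicate inhibition of at least 40%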;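 further: plate controls were DMSO neutral control wells for no effect and unlabeled competitor peptide control wells for full effect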
#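 Read-out basis: mP drop reported as inhibition | Assay system: Tagged CAL PDZ protein CerCALP, purified | Benchmarks: Unlabelled peptide for full inhibition, DMSO wells as neutral | Schedule: 1 h incubation at room temperature before polarization reading | Buffer or medium: Sodium phosphate/NaCl buffer pH 7.4 with TCEP, IgG, Thesit | Doses: Single point, 20 µM | Measured by: Fluorescence polarization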
# Dyrk1A ADPGlo: Dyrk1A (rat) kinase inhibition; ADP-Glo luminescence, NFATc1 peptide; AID 504441; hit rate 0.43% among 310,000; inhibition, % at 12.5 µM; in the data active means inhibition above about 50%;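 further: plate controls were vehicle with enzyme for no effect and no enzyme for full effect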
# ARNT-TACC3 inh: disruptors of human ARNT/TACC3 interaction. AlphaScreen His-ARNT PAS-B/GST-TACC3 binding, luminescence; TACC3 fragment carries E629A point mutation. inhibition, % at 9.99 µM. hit rate 0.66% among 390,000;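 active means mean inhibition of replicates at least 50% and at least half of replicates each reaching 50%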;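 further: 0% = complete ARNT plus TACC3 wells and 100% = ARNT alone without TACC3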
# CAL PDZ FP-2: blocks peptide binding to the human CAL PDZ domain; hit rate 0.92% among 300,000; inhibition, % at 24.9 µM; Q9HD26; purified CAL PDZ, TMR-peptide fluorescence polarization, 1 h;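 active means mean inhibition of at least 30% with at least half of replicates also reaching 30%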;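 further: 0% = DMSO neutral control and 100% = excess unlabeled competitor peptide PRC23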
# * = called active by the depositor; nt = no result shown; + = active, no number; ! = not active in a repeat. The list is not random: actives were taken first. Their share in the collection is about 1.4%.
SMILES,CAL PDZ FP-1,Dyrk1A ADPGlo,ARNT-TACC3 inh,CAL PDZ FP-2
Cc1ccc(Nc2nc(N)nc(CSc3nccn3C)n2)c(C)c1,-1,6,1,38*
Cc1ccccc1OCc1nc2ccccc2[nH]1,-1,0,2,41*
O=C(c1ccco1)[C@@H]1[C@@H]2C(=O)N(c3ccc(Br)cc3)C(=O)[C@@H]2C2c3ccccc3C=CN21 (some centres not stated),-1,14,15,-2
O=C(COc1ccc(Cl)c2cccnc12)N1CCOCC1,0,2,nt,115*
O=C(CC1C(=O)NCCN1Cc1cccc(F)c1)NCCCCCN1CCOCC1 (configuration not stated),-1,-4,-1,48*
CN(C(=O)c1ccccc1F)C(c1ccccc1)c1ccccc1,0,7,10,42*
COC(=O)C[C@@H]1CC[C@H]2[C@@H](COc3ccc(NC(=O)NCc4ccccc4)cc3C(=O)N2C)O1,nt,nt,-3,nt
C[C@H]1CN([C@@H](C)CO)C(=O)c2cccc(NC(=O)c3cnccn3)c2O[C@@H]1CN(C)C(=O)NC1CCCCC1,nt,nt,-1,nt
CO[C@H]1CN(C)C(=O)c2ccc(NC(=O)c3cccc(F)c3)cc2OC[C@@H](C)N(CC2CC2)C[C@@H]1C,nt,nt,-1,nt
COc1cc([N+](=O)[O-])ccc1NC(=O)/C=C/C(=O)O,0,8,-2,71*
C/C(=N\NC(=S)NC1CCCCC1)c1c(F)cccc1F,0,5,0,44*
COc1ccc(-c2csc(=NCCO)n2-c2ccccc2)cc1,-1,6,24,62*
C/C(=N\NC(=O)c1cc2ccccc2cc1O)c1cc2ccccc2o1,-3,15,0,-3
Cc1c(NS(=O)(=O)c2cc(C(=O)NCc3cccnc3)ccc2Cl)c(=O)n(-c2ccccc2)n1C,0,nt,-3,82*
NC(=O)NC(=O)CC1S/C(=N/N=C/c2ccccc2)NC1=O (configuration not stated),-2,nt,20,0
COc1ccc(-c2cn[nH]c2-c2ccc(OC)cc2O)cc1,0,34,0,1
Nn1c(SCC(=O)Nc2ccc3c(c2)OCCO3)nnc1-c1ccccn1,0,0,70*,-3
Cc1cc(=O)nc2c3ccccc3n(C(C)C(=O)Nc3c(F)c(F)c(F)c(F)c3F)n12 (configuration not stated),6,1,-6,82*
Cc1c(C)n(Cc2ccc(F)cc2)c2ccc(C(=O)NCCN3CCOCC3)cc12,1,-3,-6,90*
CCC(=O)N(C)C[C@H]1Oc2cc(C#CC3CCCC3)ccc2S(=O)(=O)N([C@@H](C)CO)C[C@H]1C,nt,nt,-2,nt
O=C(C[C@H]1CC[C@@H](NC(=O)Cc2ccccn2)[C@H](CO)O1)NCCCN1CCOCC1,nt,nt,1,nt
COc1ccc2cc(S(=O)(=O)N3CCCC3)ccc2c1,-1,8,0,81*
O=C(NC1CCCC1)C1CCN(c2nccs2)CC1,0,-1,-13,nt
Cc1cc(=O)[nH]c2c(N=Nc3ccc(O)cc3)c(N)nn12,-1,6,47*,0
O=C(COC(=O)COc1ccc(Br)cc1)NCC1CCCO1 (configuration not stated),0,3,-1,91*
SMILES,CAL PDZ FP-1,Dyrk1A ADPGlo,ARNT-TACC3 inh,CAL PDZ FP-2
CCCCn1c(SCC(=O)N(C)C2CCS(=O)(=O)C2)nc2cc(S(N)(=O)=O)ccc21 (configuration not stated),0,-3,-2,53*
C[C@@H]1CCCCO[C@@H](CN(C)S(=O)(=O)c2ccccc2)[C@@H](C)CN([C@@H](C)CO)C(=O)c2cc(NS(=O)(=O)c3cccs3)ccc2O1,nt,nt,-7,nt
O=C(CCn1cnnn1)Nc1ccc(Cl)cc1Cl,-1,6,-6,86*
O=C1CN2NC(=S)N(c3ccc(Cl)cc3)C2=CN1c1ccc(Cl)cc1,1,3,1,-1
COc1cc(N/N=C/c2ccccc2O)ncn1,-5,2,63*,nt
CC(C)NC(=O)Nc1ccc2c(c1)C(=O)N([C@H](C)CO)C[C@H](C)[C@H](CN(C)S(=O)(=O)c1ccccc1)O2,nt,nt,-5,nt
COc1ccc2[nH]c(C(=O)O)c(CCN3C(=O)c4ccc(C(=O)O)cc4C3=O)c2c1,0,30,-4,0
CCOc1ccc(/C=N/OCC(=O)Nc2cc(S(=O)(=O)N3CCOCC3)ccc2OC)cc1,nt,-5,-3,47*
Cc1ccccc1NC(=O)Cn1cnc2c(oc3ccccc32)c1=O,0,2,5,-5
O=C(N/N=C/c1ccccn1)c1ccccc1,1,0,18,nt
COCC(=O)Nc1ccc2c(c1)C(=O)N(C)C[C@@H](OC)[C@@H](C)CN(C(=O)C1CCCC1)[C@@H](C)CO2,nt,nt,0,nt
CC1CCCCC1NS(=O)(=O)CCNC(=O)c1ccccc1 (configuration not stated),0,nt,-37,35*
COc1ccc(C2=Nn3c(nnc3-c3ccccn3)SC2)cc1OC,1,6,83*,2
COc1ccc(CC(=O)NCCC(C)C)cc1S(=O)(=O)N1CCOCC1,-2,-5,-2,42*
CC(C)NC(=O)N(C)C[C@@H]1Oc2ccc(NC(=O)Nc3ccc(F)cc3)cc2CC(=O)N([C@@H](C)CO)C[C@@H]1C,nt,nt,-3,nt
c1ccc2c(NC3=NCCCCS3)cccc2c1,nt,nt,4,34*
CC(=O)c1cccc(NC(=O)N2CCCCCC2)c1,-2,0,-2,-1
Cc1ccccc1NC(=O)Cn1c(=O)oc2ccccc21,-1,nt,28,-5
CN(C)Cc1cn(CC[C@@H]2CC[C@@H](N)[C@H](CO)O2)nn1,nt,nt,9,nt
Cc1nnc(SCc2ccccn2)n(N)c1=O,-2,nt,+,-1
Cc1cc(C)c(S(=O)(=O)N(C)CC(=O)NCCN2CCOCC2)c(C)c1,-1,-2,-2,31*
CC(=O)C1CCCN(C(=O)c2ccc3oc(CCc4ccccc4)nc3c2)C1 (configuration not stated),0,0,-1,47*
CCN(CC)C(=O)CN1C(=O)C(=O)c2ccccc21,-1,2,2,0
CCOC(=O)c1cnc2ncnn2c1N,0,5,-10,52*
O=C(O)c1cc(-c2ccccc2)n[nH]1,-2,-5,-29,-7
O=C(C[C@@H]1C=C[C@@H](NC(=O)C2CC2)[C@H](CO)O1)Nc1nccs1,nt,nt,11,nt
C/C(=N\Nc1nc(N)cc(Cl)n1)c1ccc(Cl)c(Cl)c1,0,-2,9,nt

# Screening results (PubChem)
